# Calls of active or inactive are those of the source. The calls are words filed in the database; no cut-off is given here.
# What was measured:
# [1] = Toxicity in NMRI mouse assessed as adverse effect at 50 mg/kg, po measured upto 24 hrs by UP-LCMS analysis; assay type: organism-based; settings: in vivo
# Outline: (§1)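 Female NMRI mice (10–12 weeks, 29–32 g), acclimatized 1 week, given a single peroral bolus of 50 mg/kg (10 mL/kg). Toxicity signs scored on a 0–6 scale at 0–2, 5, 10, 15, 30, 60, 120, 240 min and 24 h after dosing.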
# Plasmodium falciparum [2] = experiment: Antiplasmodial activity against Plasmodium falciparum infected in NSG mouse model assessed as accumulation of circulating mature schizonts at 40 mg/kg, po measured after 3 days by giemsa staining based flow cytometry analysis; assay type: functional, organism-based; settings: time 3.0 day
# Outline: (§2)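 Female NSG mice (22–28 g) engrafted with human erythrocytes by daily i.p./i.v. injection; once >40% circulating human RBCs, infected i.v. with P. falciparum Pf3D7 0087/N9. Oral gavage (10 mL/kg) from ~1.3% parasitemia (Day 1); 40 mg/kg QD, BID or TID for 4 days. Parasitemia in tail blood by flow cytometry (TER-119-PE, SYTO-16) and Giemsa smears; stage distribution examined on day 3.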
# [3] = Toxicity in NMRI mouse assessed as drug tolerance at 50 mg/kg, po measured upto 24 hrs by UP-LCMS analysis; assay type: organism-based; settings: in vivo; outline: as §1
# Plasmodium falciparum [4] = experiment: Antiplasmodial activity against Plasmodium falciparum infected in PfalcHy mouse assessed as reduction in blood parasitemia level administered orally; assay type: functional, organism-based; settings: dose 40.0 mg/kg, route po; outline: as §2
smiles,measurement,setting,value
CCCN1CCCCCc2cccc(c2)C[C@@H]([C@H](O)CNC(C)(C)c2cccc(OC)c2)NC(=O)c2cccc(c2)C1=O,Activity,[1],Non-Toxic
same,Activity,Plasmodium falciparum [2],Active
same,Activity,[3],Non-Toxic
same,Activity,Plasmodium falciparum [4],Dose-Dependent Effect
